From the M2OR odorant receptor database

Assays:
Details in all cases: stereoisomer not certain
[1] = target: T1, OR1L3 (Homo sapiens) (UniProt Q8NH93)
T1 sequence (whole entry): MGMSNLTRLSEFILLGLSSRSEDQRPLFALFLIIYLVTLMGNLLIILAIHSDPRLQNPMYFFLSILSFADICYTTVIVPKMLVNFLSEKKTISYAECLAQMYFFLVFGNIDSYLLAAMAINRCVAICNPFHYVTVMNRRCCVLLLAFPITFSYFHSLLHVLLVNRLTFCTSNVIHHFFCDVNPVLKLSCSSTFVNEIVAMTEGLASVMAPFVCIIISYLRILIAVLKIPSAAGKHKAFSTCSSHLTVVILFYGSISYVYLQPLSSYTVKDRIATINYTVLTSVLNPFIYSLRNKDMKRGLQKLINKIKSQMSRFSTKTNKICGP
Method in brief: (§1)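 Each entry records the cell line, G-protein, co-transfected protein and tags used. Methods varied with the source, often transient luciferase assays in mammalian cell lines. A receptor–molecule pair is called responsive (active) if the original authors judged its signal statistically different from baseline and non-responsive (inactive) otherwise.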

[2] = tested on: OR1L1
OR1L1, sequence (as listed by the source): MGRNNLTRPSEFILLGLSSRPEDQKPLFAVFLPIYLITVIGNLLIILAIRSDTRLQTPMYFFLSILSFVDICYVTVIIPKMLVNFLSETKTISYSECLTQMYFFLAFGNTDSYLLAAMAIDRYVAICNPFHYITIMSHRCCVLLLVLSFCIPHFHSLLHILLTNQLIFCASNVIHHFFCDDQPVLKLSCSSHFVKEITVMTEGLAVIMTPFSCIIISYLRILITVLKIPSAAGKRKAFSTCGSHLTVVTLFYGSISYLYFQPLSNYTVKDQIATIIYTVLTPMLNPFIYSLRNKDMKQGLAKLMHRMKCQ
Method in brief: as §1

[3] = target: OR1L4 (Homo sapiens) (UniProt Q8NGR5)
OR1L4 (Homo sapiens), sequence (Q8NGR5 whole entry): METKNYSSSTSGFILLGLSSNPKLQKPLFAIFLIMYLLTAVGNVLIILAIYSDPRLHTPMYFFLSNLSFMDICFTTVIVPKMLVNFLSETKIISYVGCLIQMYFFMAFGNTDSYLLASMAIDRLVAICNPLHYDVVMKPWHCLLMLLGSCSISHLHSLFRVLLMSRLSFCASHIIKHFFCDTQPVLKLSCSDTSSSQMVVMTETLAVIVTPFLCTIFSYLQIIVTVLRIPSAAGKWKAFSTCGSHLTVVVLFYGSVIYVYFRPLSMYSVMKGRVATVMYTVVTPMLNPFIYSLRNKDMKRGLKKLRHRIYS
Method in brief: as §1

[4] = tested on: OR1L4
OR1L4, sequence (as listed by the source): as the sequence (Q8NGR5 whole entry) above, with G234R counted along it
Method in brief: as §1

[5] = tested on: OR1L6
OR1L6, sequence (as listed by the source): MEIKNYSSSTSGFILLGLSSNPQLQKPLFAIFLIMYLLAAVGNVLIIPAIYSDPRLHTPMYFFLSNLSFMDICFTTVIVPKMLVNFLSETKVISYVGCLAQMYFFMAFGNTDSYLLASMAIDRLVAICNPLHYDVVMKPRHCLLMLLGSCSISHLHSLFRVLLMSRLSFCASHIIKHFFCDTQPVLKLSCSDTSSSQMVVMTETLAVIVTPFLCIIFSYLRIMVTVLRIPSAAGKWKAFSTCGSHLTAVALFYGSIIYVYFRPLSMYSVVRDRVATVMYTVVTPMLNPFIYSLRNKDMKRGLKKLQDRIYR
Method in brief: as §1

[6] = target: OR1L8 (Homo sapiens) (UniProt Q8NGR8)
OR1L8 (Homo sapiens), sequence (Q8NGR8 whole entry): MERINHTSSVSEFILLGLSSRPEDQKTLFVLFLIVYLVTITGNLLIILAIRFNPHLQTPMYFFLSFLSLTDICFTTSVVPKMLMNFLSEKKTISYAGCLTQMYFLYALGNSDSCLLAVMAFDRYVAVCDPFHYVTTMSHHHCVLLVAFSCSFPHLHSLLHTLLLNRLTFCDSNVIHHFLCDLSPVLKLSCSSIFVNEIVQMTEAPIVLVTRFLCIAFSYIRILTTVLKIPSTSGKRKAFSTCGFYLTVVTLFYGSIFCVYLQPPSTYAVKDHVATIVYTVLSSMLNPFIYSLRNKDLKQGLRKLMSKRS
Method in brief: as §1

[7] = tested on: OR1L8 T27P R211P
Method in brief: as §1

[8] = target: OR1M1 (Homo sapiens) (UniProt Q8NGA1)
OR1M1 (Homo sapiens), sequence (Q8NGA1 whole entry): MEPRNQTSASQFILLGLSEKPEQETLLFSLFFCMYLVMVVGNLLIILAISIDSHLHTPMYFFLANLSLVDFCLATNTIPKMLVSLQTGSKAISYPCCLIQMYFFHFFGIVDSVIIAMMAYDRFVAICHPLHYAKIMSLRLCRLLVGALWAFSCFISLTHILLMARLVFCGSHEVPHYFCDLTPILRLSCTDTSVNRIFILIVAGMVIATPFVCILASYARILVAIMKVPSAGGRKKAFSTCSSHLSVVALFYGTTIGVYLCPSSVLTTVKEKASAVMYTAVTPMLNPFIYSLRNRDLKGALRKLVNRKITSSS
Method in brief: as §1

[9] = target: OR1L1 (Homo sapiens) (UniProt Q8NH94)
OR1L1 (Homo sapiens), sequence (Q8NH94 whole entry): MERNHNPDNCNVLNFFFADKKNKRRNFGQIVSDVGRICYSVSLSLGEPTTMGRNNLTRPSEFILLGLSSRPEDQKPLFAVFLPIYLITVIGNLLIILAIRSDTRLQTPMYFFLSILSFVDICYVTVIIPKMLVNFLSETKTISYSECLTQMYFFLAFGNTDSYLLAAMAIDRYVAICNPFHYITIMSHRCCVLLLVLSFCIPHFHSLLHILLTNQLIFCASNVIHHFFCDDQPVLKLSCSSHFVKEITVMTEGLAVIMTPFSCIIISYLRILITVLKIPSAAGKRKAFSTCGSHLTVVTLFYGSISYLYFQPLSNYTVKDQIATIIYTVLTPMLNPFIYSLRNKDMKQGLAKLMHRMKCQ
Method in brief: as §1

[10] = target: OR1L6 (Homo sapiens) (UniProt Q8NGR2)
OR1L6 (Homo sapiens), sequence (Q8NGR2 whole entry): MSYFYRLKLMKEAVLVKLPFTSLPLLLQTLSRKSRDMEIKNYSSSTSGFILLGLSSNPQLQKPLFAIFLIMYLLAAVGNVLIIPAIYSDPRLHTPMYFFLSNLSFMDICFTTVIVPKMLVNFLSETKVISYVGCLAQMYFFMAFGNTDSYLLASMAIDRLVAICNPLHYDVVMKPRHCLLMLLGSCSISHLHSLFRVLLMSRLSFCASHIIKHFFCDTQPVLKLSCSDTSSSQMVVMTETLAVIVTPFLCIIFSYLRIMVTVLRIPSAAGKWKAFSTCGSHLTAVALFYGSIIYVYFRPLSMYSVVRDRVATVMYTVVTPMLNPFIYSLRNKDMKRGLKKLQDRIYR
Method in brief: as §1

Measured: odorant receptor agonist call

C=CCc1ccc(OC)cc1
inactive: [1]

C=CCOC(=O)Cc1ccccc1
not listed: [9] | [10]
inactive: all other assays above

O=CC=Cc1ccccc1
inactive: [1]

Cc1c([N+](=O)[O-])c(C)c([N+](=O)[O-])c(C(C)(C)C)c1[N+](=O)[O-]
inactive: [9] | [1] | [3] | [10] | [6] | [8]

O=Cc1ccccc1
inactive: [1]
